Our source for the IC50 values is ChEMBL document CHEMBL4138044, “Withaferin A induces cell death and differentiation in multiple myeloma cancer stem cells” (Medchemcomm, 2017).

For test [1], the system named is Multiple myeloma cancer stem cell. As to the kind of experiment: Antiproliferative activity against human multiple myeloma cancer stem cells after 72 hrs by MTT assay. Type of test: functional, cell-based. In a few lines:
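MM-CSCs plated at 5000 cells/well and allowed to adhere 24 h, then exposed to 0–10 μM WFA for 72 h. MTT added for 2 h. Growth taken as absorbance relative to vehicle-control wells ×100. IC50 fitted from at least five concentrations; mean of three independent experiments ± SEM.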
In general terms: Tetrazolium assays rely on reduction of a dye to a coloured formazan, in cell work by metabolically active cells.

Test [2] can be described thus: Antiproliferative activity against human […] cells after 72 hrs by XTT assay. In kind it is functional, cell-based. In short, it runs like this: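 RPMI 8226 cells in RPMI 1640 with 10% FBS, plated at 15 000 cells/well and treated immediately with 0–10 μM WFA for 72 h. XTT added for 4 h. Growth as absorbance relative to vehicle control ×100. IC50 fitted from at least five concentrations; mean of three independent experiments ± SEM.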

As usually defined, the IC50 is the concentration that inhibits the measured activity by half. In the case of `CC(C)C[C@H](NC(=O)[C@H](Cc1ccccc1)NC(=O)c1cnccn1)B(O)O` [BORTEZOMIB], the half-inhibitory concentration (IC50) in test [1] was determined as 8.4 nM; in test [2], 3.6 nM.
